SIRT5 block – inhibitors of human sirtuin-5 desuccinylase; inhibition, % at 15 µM; Q9NXA8; 1.1% of 330,000 active; Purified SirT5, succinyl-peptide AMC, trypsin-coupled fluorescence; in the data active = inhibition above about 15%
Target sequence (Q9NXA8 whole entry, looked up): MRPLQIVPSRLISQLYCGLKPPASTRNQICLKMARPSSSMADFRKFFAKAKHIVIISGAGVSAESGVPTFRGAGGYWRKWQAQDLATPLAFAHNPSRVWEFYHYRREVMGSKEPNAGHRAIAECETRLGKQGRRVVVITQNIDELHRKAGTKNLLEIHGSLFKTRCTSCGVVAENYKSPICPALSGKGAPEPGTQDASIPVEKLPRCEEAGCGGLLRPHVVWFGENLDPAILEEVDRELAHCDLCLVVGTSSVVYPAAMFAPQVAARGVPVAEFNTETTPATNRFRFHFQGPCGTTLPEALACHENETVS
F508del corr – CFTR F508del correction in bronchial cells; AID 720511; CFBE cells, YFP halide quenching; stimulated with forskolin plus potentiator P3; % fluorescence drop versus neutral controls; activity (quench increase), % at 7.58 µM; 0.36% of 350,000 active;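 active = mean added fluorescence quench of at least 8% versus neutral control, with both replicates also reaching 8%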;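 note: cells transiently co-express mutant CFTR-F508del with the halide-sensitive YFP; corrector assay measuring rescue of mutant channel to the surface after 24 h compound exposure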
S100A4 inh HTS – S100A4-myosin IIA interaction inhibition; 0.14% of 360,000 active; P26447; inhibition, % at 10.7 µM; AID 652163; S100A4/TAMRA-MyoIIA peptide fluorescence polarization;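 active = mean inhibition of at least 70% across replicates, with every replicate also reaching that level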
Target sequence (P26447 whole entry, looked up): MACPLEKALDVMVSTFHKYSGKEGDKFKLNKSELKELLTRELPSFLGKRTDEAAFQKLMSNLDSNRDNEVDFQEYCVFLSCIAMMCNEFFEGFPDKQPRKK
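Material: S100A4 monomer (human). Medium: Calcium-containing HEPES buffer, pH 7.2. Probe or stimulus: labelled myosin peptide probe, 5 nM. Compound dosing: one concentration per compound. Timing: polarization read 5 min after assay mix addition, stable 5–60 min. Benchmarks: DMSO as neutral control, TFP as positive control.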
Ecoli rRNA inh – selective bacterial rRNA inhibition in E. coli. E. coli WT GFP vs humanized-ribosome RFP mutants, fluorescence, 24 h; stronger effect = lower value; DMSO median 0, no signal -100. GFP signal change (wild-type ribosome), % (test concentration not listed). 1.6% of 350,000 active. AID 720706;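 active = significant combined selectivity score with lowered wild-type GFP, culture density cut under 30%, mutant RFP and density less affected; inactive = any of these conditions unmet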
ERAP1 HTS inh – ERAP1 (human) enzyme inhibition | Q9NZ08 | recombinant ERAP1, Leu-AMC fluorescence, 60 min | inhibition, % at 10.7 µM | 0.15% of 340,000 active;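 active = mean replicate inhibition of at least 30%, or all replicates individually reaching that 30% level; inactive = mean below 30% and not every replicate reaching it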;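 note: 0% = neutral control wells and 100% = L-leucinethiol positive control wells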
Starred values were filed as active, the others as inactive; / = no result shown. Hits are enriched below; roughly 3.1% of the tested compounds scored in any of these assays.

SMILES | SIRT5 block | F508del corr | S100A4 inh HTS | Ecoli rRNA inh | ERAP1 HTS inh
Cc1ccccc1CSCC(=O)Nc1ccccc1F | 2 | 1 | 0 | -25* | 0
CC=Cc1ccc2n(c1=O)C[C@H]1[C@H](CO)[C@@H](C(=O)N3CCCCC3)[C@@H]2N1Cc1ccccn1 (mixture of isomers) | -25 | / | / | 1 | /
O=C(O)/C=C/C(=O)Nc1ccc(Cl)cc1C(=O)c1ccccc1 | 0 | -3 | -4 | -23* | 2
CCc1cccc(NC(=S)N2CCC(c3ccccc3)C2)c1 (stereo not given) | 0 | -1 | 60 | -27 | 6
CCOC(=O)C1(Cc2cccc(OC)c2)CCN(Cc2ccccc2)CC1 | 0 | 1 | 5 | -9 | 0
C[C@H](CO)N1C[C@H](C)[C@@H](CN(C)Cc2ccc3c(c2)OCO3)Oc2c(NC(=O)CCC(F)(F)F)cccc2C1=O | / | / | / | -13 | /
C/C(=N\NC(=O)c1cccc2ccccc12)c1cccnc1 | -2 | 0 | -1 | -1 | -1
CCCN1C(C)C(C(=O)OCC)=CN(Cc2ccc(Br)cc2)S1(=O)=O (stereo not given) | 32* | 1 | 0 | -4 | 0
C[C@@H]1CN([C@H](C)CO)C(=O)c2cc(NC(=O)C3CC3)ccc2O[C@@H]1CN(C)S(=O)(=O)c1ccc(F)cc1 | -11 | 4 | -19 | 0 | 0
CCCNC(=O)N(C)C[C@H]1Oc2ncc(Br)cc2C(=O)N([C@H](C)CO)C[C@@H]1C | -3 | -1 | -2 | 3 | 0
O=C(c1ccc(N2CCCC2)c([N+](=O)[O-])c1)N1CCN(S(=O)(=O)c2ccccc2)CC1 | 33* | 3 | -5 | -6 | 1
O=C(C[C@@H]1CC[C@@H]2[C@H](COC[C@@H](O)CN2C(=O)c2ccccn2)O1)NC1CCC1 | 4 | 0 | 33 | 0 | 0
C[C@@H]1CN([C@@H](C)CO)C(=O)c2cc(NC(=O)CCCCCC(=O)Nc3ccccc3N)ccc2O[C@H]1CN(C)S(=O)(=O)c1ccccc1 | / | 0 | 28 | -2 | 1
CC(C)CC#Cc1ccc2c(c1)O[C@H](CN(C)C(=O)Cc1ccccn1)[C@@H](C)CN([C@H](C)CO)S2(=O)=O | -6 | 3 | -11 | -3 | 2
CC(C)CCC(C(=O)NC(C)c1ccccc1)C(=O)NC(C)c1ccccc1 (stereo not given) | 0 | -3 | 2 | 6 | -1
CC(=O)Cn1c(=O)c2c(nc3n2CCCN3Cc2ccccc2)n(C)c1=O | 2 | -4 | -5 | 1 | 0
COc1cc(OC)c(OC)cc1/C=N/Nc1nc2ccccc2[nH]1 | -3 | 3 | -1 | -39* | 4
O=C([C@@H]1[C@@H](CO)[C@@H]2Cn3c(ccc(C4=CCCCC4)c3=O)[C@@H]2N1Cc1nccs1)N1CCOCC1 | -14 | 1 | 0 | -1 | 3
CC(C)(C)C(=O)N1CCN(c2ccc([N+](=O)[O-])cc2-n2cccc2)CC1 | / | -2 | -3 | 3 | 2
NS(=O)(=O)c1cccc(C(=O)NC2CCSc3ccccc32)c1 (stereo not given) | -1 | 0 | -8 | 3 | -1
O=C(CN1CCOCC1)NCC[C@H]1CC[C@@H](NS(=O)(=O)c2ccc(Cl)cc2)[C@@H](CO)O1 | 32* | -1 | 5 | 1 | -1
COc1ccc(-c2ccc3c(c2)O[C@H](CN(C)Cc2cccnc2)[C@@H](C)CN([C@H](C)CO)S3(=O)=O)cc1 | 5 | -3 | 108* | -8 | -1
OC[C@H]1[C@@H](c2ccc(-c3cccc(F)c3)cc2)[C@H]2CN(CCC(F)(F)F)CCCCN21 | 24* | -6 | -18 | -58 | -1
C[C@@H]1CN([C@@H](C)CO)C(=O)c2cc(NC(=O)C3CCCCC3)ccc2O[C@@H](C)CCCCO[C@@H]1CN(C)S(=O)(=O)c1ccc(Cl)cc1 | 18* | 0 | -1 | 1 | 1
COCCN(C(=O)c1c(C)noc1C)c1c(N)n(CC(C)C)c(=O)[nH]c1=O | -8 | -5 | 1 | 1 | 83*
SMILES | SIRT5 block | F508del corr | S100A4 inh HTS | Ecoli rRNA inh | ERAP1 HTS inh
CC(=O)NC(=S)Nc1ccc(NC(=S)NC(=O)/C=C/c2ccco2)cc1 | 2 | 14* | -3 | -12 | 3
C[C@@H]1CN([C@@H](C)CO)S(=O)(=O)c2ccc(-c3ccc(C#N)cc3)cc2O[C@H]1CN(C)Cc1cccc(F)c1 | 11 | 8.0* | 0 | -2 | 0
COc1ccc(Nc2cc(C)nc3ccccc23)cc1 | 18* | -2 | -8 | 28 | 2
COc1ccc(S(=O)(=O)Nc2ccc3c(c2)C(=O)N([C@@H](C)CO)C[C@@H](C)[C@H](CN(C)S(=O)(=O)c2ccc(C)cc2)OCCCC[C@@H](C)O3)cc1 | 18* | 2 | -2 | -1 | 0
COc1ccc(-c2cc(C(F)(F)F)nc(S(=O)(=O)CCCC(=O)Nc3cccnc3Cl)n2)cc1OC | -2 | 2 | 1 | 12 | 50*
CCOc1ccccc1C(=O)Nc1ccc2nc3n(c(=O)c2c1)CCCCC3 | 23* | 3 | -1 | -1 | -4
C#CC1(NC(=O)NC(C)C)CCCCC1 | 94* | -2 | 1 | 7 | 1
CCCC(=O)Nc1ccc2c(c1)OC[C@H](C)N(Cc1cncnc1)C[C@H](C)[C@@H](OC)CN(C)C2=O | 5 | 0 | -1 | 1 | -2
O=C(COc1ccccc1)N/N=C/c1sc(=O)n(Cc2cccc(C(=O)O)c2)c1Cl | 16* | -3 | -1 | 11 | /
CCN(C(=O)COC(=O)c1cc(-c2ccccc2)nc2c1c(C)nn2-c1ccc(C)cc1)C1CCS(=O)(=O)C1 (stereo not given) | -5 | 8.2* | 0 | 20 | -6
C[C@@H]1CN([C@H](C)CO)S(=O)(=O)c2ccc(C#Cc3cccc(F)c3)cc2O[C@@H]1CN(C)S(=O)(=O)c1ccccc1F | 18* | 4 | 1 | -1 | 1
C=CCN(C(=O)c1csnn1)C(C(=O)NC1CCCCC1)c1ccc(Cl)cc1 (stereo not given) | 10 | -1 | -1 | -4 | -2
O=C(NN1CCOCC1)c1ccc(Cl)cc1Cl | -5 | 0 | -3 | 7 | -1
Cc1cn(CC(=O)NCc2ccccc2)c(=O)[nH]c1=O | 20* | -1 | -1 | 5 | /
O=C(NCC[C@@H]1CC[C@@H](NC(=O)C2CCCCC2)[C@H](CO)O1)c1cc(Cl)cc(Cl)c1 | -3 | -2 | -1 | -1 | -1
O=C(CN1CCOCC1)NCC[C@H]1CC[C@H](NC(=O)Nc2ccc(F)cc2)[C@H](CO)O1 | 4 | 0 | 3 | 4 | -2
CN1C(=O)c2cc(NC(=O)C3CCCCC3)ccc2OC[C@@H]2O[C@H](CC(=O)NCC3CCCCC3)CC[C@@H]21 | 4 | -1 | -3 | 0 | 2
Cc1nc2ccccc2c(=O)n1/N=C/c1cccs1 | 0 | -2 | -3 | -19* | 0
